Test results published in ChEMBL document CHEMBL3997803, “Accepting the Invitation to Open Innovation in Malaria Drug Discovery: Synthesis, Biological Evaluation, and Investigation on the Structure-Activity Relationships of Benzo[b]thiophene-2-carboxamides as Antimalarial Agents” (J Med Chem, 2017).
The source made the active and inactive calls. The rule behind the calls is not given here.

Experiments:
[1] = tested on: Plasmodium falciparum; assay: Anti-parasitic activity against CQ-sensitive Plasmodium falciparum D10 assessed as growth inhibition by measuring increase in LDH release after 72 hrs by spectrophotometric method; format: functional; settings: D10, 72 h
How it was run: (§1)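 Asynchronous cultures (parasitemia 1–1.5%, 1% final hematocrit, human A+ RBCs) in RPMI 1640 with 1% AlbuMax, 0.01% hypoxanthine, 20 mM HEPES, 2 mM glutamine. Serial dilutions from DMSO stocks (final DMSO <1%). IC50 as mean ± SD of ≥3 experiments in duplicate.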

[2] = tested on: Plasmodium falciparum; assay: Anti-parasitic activity against CQ-resistant Plasmodium falciparum W2 assessed as growth inhibition by measuring increase in LDH release after 72 hrs by spectrophotometric method; format: functional; settings: W2, 72 h; how it was run: as §1
[3] = tested on: HMEC-1; assay: Antiproliferative activity against SV40 large T-antigen 38 immortalized HMEC1 cells after 72 hrs by MTT assay; format: cell-based; settings: Homo sapiens, HMEC-1, 72 h
How it was run: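 HMEC-1 cells (SV40 large T-antigen immortalized) grown in MCDB 131 with 10% fetal calf serum, 10 ng/mL EGF, 1 μg/mL hydrocortisone, 2 mM glutamine, penicillin/streptomycin, 20 mM Hepes. Treated with serial dilutions for 72 h; proliferation read by MTT. IC50 = dose inhibiting growth 50%; mean and SD of at least three experiments in duplicate.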

[4] = Selectivity index, ratio of IC50 for SV40 large T-antigen 38 immortalized HMEC1 cells to IC50 for CQ-sensitive Plasmodium falciparum D10; format: toxicity; settings: human, read-out: Ratio IC50
[5] = Selectivity index, ratio of IC50 for SV40 large T-antigen 38 immortalized HMEC1 cells to IC50 for CQ-resistant Plasmodium falciparum W2; format: toxicity; settings: human, read-out: Ratio IC50
[6] = Half-life in human liver microsomes at 1 uM in presence of NADPH by HPLC-MS/MS method; format: ADME, microsome
[7] = tested on: Escherichia coli; assay: Inhibition of Escherichia coli ClpB ATP hydrolysis activity at 1.5 uM after 15 mins by spectrophotometric method
How it was run: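 E. coli ClpB (concentration as monomer) assayed at 37 °C in 100 mM Tris/HCl pH 8, 1 mM DTT, 1 mM EDTA, 10 mM MgCl2. Reaction started by adding ClpB to buffer holding compound (DMSO stock diluted in buffer) and 4 mM ATP. Inorganic phosphate released from ATP quantified; matching DMSO amounts as controls.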

[8] = tested on: Escherichia coli; assay: Inhibition of Escherichia coli ClpB ATP hydrolysis activity at 1.5 uM preincubated for 21 mins followed by ATP addition by spectrophotometric method
How it was run: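 E. coli ClpB ATPase in 100 mM Tris/HCl pH 8, 1 mM DTT, 1 mM EDTA, 10 mM MgCl2, 37 °C. ClpB and compound (DMSO stock diluted in buffer) combined first; reaction started by adding ATP. ATP hydrolysis followed as inorganic phosphate generated; equivalent DMSO amounts served as controls.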

SMILES | IC50 [1] | IC50 [2] | IC50 [3] | selectivity ratio [4] | selectivity ratio [5] | half-life at 1 µM [6] | inhibition [7] | inhibition [8]
C[C@@H]1CN(C(=O)c2sc3ccccc3c2O)C[C@H](C)O1 | > 15 µM | > 15 µM | – | – | – | – | – | –
COc1ccc(COc2c(C(=O)N3C[C@@H](C)O[C@@H](C)C3)sc3ccccc23)cc1 | 0.146 µM | 0.877 µM | 83 µM | 250 to 5000 | 250 to 5000 | – | – | –
C[C@@H]1CN(C(=O)c2cc3ccccc3[nH]2)C[C@H](C)O1 | > 15 µM | > 15 µM | – | – | – | – | – | –
C[C@@H]1CN(C(=O)c2sc3ccccc3c2OCc2ccccc2)C[C@H](C)O1 | 0.038 µM | 0.142 µM | 73 µM | 250 to 5000 | 250 to 5000 | 2.1 min | inactive | inactive
C[C@@H]1CN(C(=O)c2cc3ccccc3o2)C[C@H](C)O1 | > 15 µM | > 15 µM | – | – | – | – | – | –
Cc1ccc2c(Cl)c(C(=O)N3C[C@@H](C)O[C@@H](C)C3)sc2c1 | 0.086 µM | 0.596 µM | 201 µM | 250 to 5000 | 250 to 5000 | – | – | –
C[C@@H]1CN(C(=O)c2cc3ccccc3s2)C[C@H](C)N1 | > 15 µM | > 15 µM | – | – | – | – | – | –
O=C(NC12CC3CC(CC(C3)C1)C2)c1sc2ccccc2c1Cl | > 15 µM | > 15 µM | – | – | – | – | – | –
CC1CC(C)CN(C(=O)c2sc3ccccc3c2Cl)C1 (stereo not drawn) | 0.1 µM | 0.461 µM | 149 µM | 250 to 5000 | 250 to 5000 | – | – | –
C[C@@H]1CN(C(=O)c2nc3ccccc3s2)C[C@H](C)O1 | 9.79 µM | > 15 µM | – | – | – | – | – | –
O=C(c1sc2ccccc2c1Cl)N1CCCCC1 | > 15 µM | > 15 µM | – | – | – | – | – | –
O=C(Nc1ccccn1)c1sc2ccccc2c1Cl | > 15 µM | > 15 µM | – | – | – | – | – | –
CN1CCN(C(=O)c2cc3ccccc3s2)CC1 | > 15 µM | > 15 µM | – | – | – | – | – | –
C[C@@H]1CN(C(=O)c2sc3ccccc3c2OCc2ccc(F)c(F)c2)C[C@H](C)O1 | 0.141 µM | 0.747 µM | 97 µM | 250 to 5000 | 250 to 5000 | – | – | –
O=C(Nc1ccccc1)c1sc2ccccc2c1Cl | > 15 µM | > 15 µM | – | – | – | – | – | –
O=C(c1sc2ccccc2c1Cl)N1CCOCC1 | > 15 µM | > 15 µM | – | – | – | – | – | –
CCN(CC)CCCC(C)Nc1ccnc2cc(Cl)ccc12 (stereo not drawn) [CHLOROQUINE] | – | – | > 100 µM | – | – | – | – | –
C[C@@H]1CN(C(=O)c2sc3ccccc3c2N)C[C@H](C)O1 | 8.76 µM | > 15 µM | – | – | – | – | – | –
